Results gathered from unrelated publications.
Compare with care: the assays were run in different laboratories.
JAK3 JH1: Tyrosine-protein kinase JAK3, JH1 (JAK3, Homo sapiens, UniProt P52333)
JAK3: Tyrosine-protein kinase JAK3 (JAK3, Homo sapiens, UniProt P52333)

Structure (SMILES)	target	observed	action	technique	tested at	quantity	result
Cn1cncc1[C@@](O)(COc1ccc(C#N)cc1-c1ccc(OC(F)(F)F)cc1)c1ccc(C#N)cc1	JAK3 JH1	cell-free assay		competition with immobilised ligand	1 µM	remaining binding	100%
Nc1ncc(-c2nc(N3CCOCC3)nc(N3CCOCC3)n2)c(C(F)F)n1	JAK3 JH1	binding		competition with immobilised ligand	10 µM	remaining binding	46%
Cn1cc(-c2cccc(N3CCc4c(sc5c4CC(C)(C)C5)C3=O)c2CO)cc(Nc2ccncn2)c1=O	JAK3	enzyme activity	inhibitor		1 µM	inhibition	-4%
CC(C)(C)c1cc(C=C(C#N)C#N)cc(Br)c1O	JAK3	enzyme activity	inhibitor		0.5 µM	remaining activity	110%
Cn1cc(-c2cc(F)cc(N3CCn4c(cc5c4CCCC5)C3=O)c2CO)cc(Nc2ccc(N3CCN(C4COC4)CC3)cn2)c1=O	JAK3	enzyme activity	inhibitor		0.1 µM	inhibition	2%
C#Cc1n[nH]c2c(-c3cn([C@@H](C)c4ccccc4)c(=O)[nH]c3=O)cc(F)cc12	JAK3	enzyme activity	inhibitor		0.1 µM	inhibition	-12.1%
Cc1nn(C)cc1-c1nc2c(N3CCN(Cc4ccc(Cl)cc4)CC3)c(Cl)cnc2[nH]1	JAK3 JH1	binding		competition with immobilised ligand	1 µM	remaining binding	0.85%
O=c1[nH]c2ccccc2n1C1CCN(Cc2ccc(-c3[nH]c4cc5ncnc5cc4nc3-c3ccccc3)cc2)CC1	JAK3	cell-free assay			0.5 µM	remaining signal	100%
COc1ncccc1-c1cnn2ccc(N3CCN(C(=O)OC(C)C)CC3)nc12	JAK3	binding		competition with immobilised ligand	1 µM	remaining binding	71%
C#Cc1n[nH]c2c(-c3cn(C(C)c4ccccn4)c(=O)[nH]c3=O)cc(F)cc12 (stereo not shown)	JAK3	enzyme activity	inhibitor		1 µM	inhibition	-4.9%
